What was measured:
NS3 protease [1] = settings: compared with bilirubin; cited from earlier work
[2] = system: HCV replicon (Huh 5.15NS, sub-genomic HCV RNA genotype 1b); assay: HCV RNA replication in replicon cells, real-time RT-PCR; format: cell-based; settings: Hepatitis C virus, GETYPE1B, read-out: inhibition in replicon assays
Method in brief: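 Huh 5.15NS cells carrying subgenomic genotype 1b HCV RNA were seeded, left to attach overnight and treated in log phase for 48 h with compound (DMSO stock diluted into medium) or vehicle. Total RNA was extracted with Trizol and DNase-treated, then HCV RNA was measured by SYBR green real-time RT-PCR using ΔCT against GAPDH. EC50 came from sigmoidal regression, with 3–5 determinations per point and a known NS3-4A inhibitor as positive control.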

Huh 5.15 replicon cells = assay: MTT assay of cellular viability and proliferation; format: cell-based, human
Method in brief: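 Replicon cells were seeded semi-confluent, attached overnight, then given compound at 10 or 20 μM or vehicle, in triplicate or quadruplicate. MTT was added at 24 and 48 h and absorbance read at 570 nm. Blanks containing vehicle plus compound were subtracted, and viable cells were expressed relative to vehicle controls.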

[3] = biological target: HCV NS3-4A protease genotype 1B (Hepatitis C virus genotype 1b, UniProt P26663); assay: Recombinant NS3-4A protease FRET assay; format: biochemical; settings: compared with biliverdin
[4] = biological target: NS3-4A protease V36M mutant (Hepatitis C virus genotype 1b, UniProt P26663, V1062M); assay: Mutant recombinant NS3-4A protease fluorometric assay, V36M; format: biochemical, HCV; settings: V36M vs WT
Method in brief: (§1)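 Recombinant wild-type and mutant NS3-4A proteases were run side by side in a SensoLyte FRET assay across a range of compound concentrations. Excitation/emission of 591/622, 490/520 or 340/490 nm was chosen empirically for each compound, and parallel compound-only wells corrected for autofluorescence. Compound came from DMSO stock diluted into assay buffer, with vehicle controls.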

[5] = biological target: NS3-4A protease T54A mutant (Hepatitis C virus genotype 1b, UniProt P26663, T1080A); assay: Mutant recombinant NS3-4A protease fluorometric assay, T54A; format: biochemical, HCV; settings: T54A vs WT
Method in brief: as §1

[6] = biological target: NS3-4A protease A156T mutant (Hepatitis C virus genotype 1b, UniProt P26663, A1182T); assay: Mutant recombinant NS3-4A protease fluorometric assay, A156T; format: biochemical, HCV; settings: A156T vs WT
Method in brief: as §1

[7] = system: HCV proteins NS3-4A and core; assay: Western blot for HCV proteins in infected Huh 7.5 cells and Huh 5.15NS replicons; format: cell-based; settings: MPP 10 µM; J6/JFH infected Huh 7.5 cells 48 hrs, Huh 5.15NS replicons 24 hrs
Method in brief: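 Cells in log phase were treated with compound, then lysed. HCV proteins were detected by Western blot with anti-NS3-4A antibodies and enhanced chemiluminescence.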

NS3 protease [8] = settings: less effective for genotype 3; cited from earlier work

Compound: C=CC1=C(C)/C(=C/C2=NC(=C\c3[nH]c(/C=C4\NC(=O)C(C)=C4C=C)c(C)c3CCC(=O)O)/C(CCC(=O)O)=C2C)NC1=O [BV, biliverdin]
- IC50 for NS3 protease, fold less than BR (NS3 protease [1]): 30 fold

Compound: CC(C)(C)OC(=O)N[C@H]1CCCCC/C=C\[C@@H]2C[C@@]2(C(=O)NS(=O)(=O)C2CC2)NC(=O)[C@@H]2C[C@@H](OC(=O)N3Cc4cccc(F)c4C3)CN2C1=O [Danoprevir, reference compound]
- inhibition at 0.01 µM [2]: 80 to 90%
- effects on viable cells (Huh 5.15 replicon cells; 24 or 48 hrs, concentrations equivalent or in excess of EC50): little if any effects

Compound: C=CC1=C(C)c2cc3[n-]c(cc4[n-]c(cc5nc(cc1n2)C(C)=C5C=C)c(C)c4CCC(=O)O)c(CCC(=O)O)c3C.[Fe+2] [FePP, Iron protoporphyrin]
- reduction of viable cells (Huh 5.15 replicon cells; 10 or 20 μM, by 48 hrs): 12–19%

Compound: C=CC1=C(C)C2=Cc3c(C=C)c(C)c4[n]3[Zn][n]3c(c(C)c(CCC(=O)O)c3=CC3=NC(=C4)C(C)=C3CCC(=O)O)=CC1=N2 [ZnPP, Zn protoporphyrin]
- Ki, fold stronger than biliverdin [3]: 10–20 fold
- reduction of the amount of viable cells (Huh 5.15 replicon cells; 10 or 20 μM, 24 and 48 hrs intervals): 40–50%
- inhibition of mutant protease compared to wild-type enzyme [4]: same fidelity as the wild-type enzyme
- inhibition of mutant protease compared to wild-type enzyme [5]: same fidelity as the wild-type enzyme
- inhibition of mutant protease compared to wild-type enzyme [6]: same fidelity as the wild-type enzyme
- expression of HCV proteins NS3-4A and core (Western blot) [7]: decreased expression

Compound: C=C[C@@H]1C[C@]1(NC(=O)[C@@H]1C[C@@H]2CN1C(=O)[C@H](C(C)(C)C)NC(=O)O[C@@H]1C[C@H]1CCCCCc1nc3ccc(OC)cc3nc1O2)C(=O)NS(=O)(=O)C1CC1 [grazoprevir]
- difference in Ki, genotype 3 as compared to genotype 1 (NS3 protease [8]): 90 fold

— PMC7048954 (Drug Design, Development and Therapy, 2020)
